UPR XBP1 act = activators of adaptive XBP1 UPR arm, primary screen, cell-based, CHO-XBP1 luciferase reporter, luminescence, uHTS | hit rate 0.33% among 330,000 | IRE1-XBP1 UPR activation; percent of tunicamycin response, DMSO as zero | activation, % at 20 µM | AID 463104, 2010;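 active = versus positive control, 20 µM dose yields 30% or more activation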
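Signal: luciferase luminescence; Assay system: CHO-XBP1 luciferase reporter cells; Amount: one thousand reporter cells per well; Dosing: 20 µM single concentration, DMSO 1%; Benchmarks: high control tunicamycin 10 µg/mL final, low control DMSO vehicle only; Schedule: 6 h compound exposure at 37 °C, 5% CO2; Evaluation: percent activation relative to tunicamycin reference.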
MC4R ag barr = MC4R agonists recruiting beta-arrestin, primary screen, cell-based, luminescence, agonist arm of biased-ligand search | Melanocortin receptor 4 (Homo sapiens), P32245 | U2OS MC4R beta-arrestin complementation; percent of melanotan II response, DMSO zero | activation, % at 8.9 µM | hit rate 0.98% among 360,000;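 active = activation above a per-plate cutoff, the mean activation of sample wells on that plate plus 3 SD, cut at about 8% in these data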
Target sequence (P32245 whole entry, looked up): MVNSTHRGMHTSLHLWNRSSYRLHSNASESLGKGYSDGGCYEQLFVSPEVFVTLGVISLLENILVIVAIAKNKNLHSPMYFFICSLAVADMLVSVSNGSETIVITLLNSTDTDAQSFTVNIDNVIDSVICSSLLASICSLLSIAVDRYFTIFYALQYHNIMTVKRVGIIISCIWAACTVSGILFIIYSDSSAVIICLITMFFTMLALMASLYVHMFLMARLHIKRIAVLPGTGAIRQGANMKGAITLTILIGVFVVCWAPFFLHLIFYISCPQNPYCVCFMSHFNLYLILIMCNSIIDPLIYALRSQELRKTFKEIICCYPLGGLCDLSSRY
MC4R antag cAMP = MC4R antagonists of cAMP signaling, primary screen, cell-based, TR-FRET, antagonist arm of biased-ligand search; hit rate 0.48% among 360,000; MC4R-expressing cells, MTII-stimulated cAMP, LANCE TR-FRET; inhibition, % at 6.5 µM;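 active = inhibition above its plate's cutoff, the mean of tested wells on that plate plus 3 SD, cut at about 29% in these data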
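Assay system: human MC4R-expressing U2OS cells; reagent: Melanotan II stimulation of cells; dosing: 6.5 µM single dose; timing: compound 30 min, challenge 1 h, detection 1 h; signal: TR-FRET cAMP assay; replicates: one well per compound, no replicates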
Bfl-1 A1 inh = caspase 3/7 activation in MEF A1-2A-BIM cells, primary screen, A1 inhibitor project, cell-based, luminescence, HTS; hit rate 0.066% among 330,000; caspase activation, % (no concentration beside the values); AID 2462, 2010; Caspase-Glo 3/7 luminescence, 3 h; percent of clofoctol response, vehicle zero;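 active = over half of replicate activation scores above 10%, or exactly half above 10 with the replicate mean above 10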
UPR CHOP act = activators of apoptotic CHOP UPR arm, primary screen, cell-based, CHO-CHOP luciferase reporter, luminescence, uHTS; UPR activation; percent of tunicamycin response over DMSO baseline; activation, % at 10 µM; hit rate 0.34% among 330,000;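 active = at 10 µM dose, activation of 40% or more, normalized to positive control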
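Material: CHO-CHOP cells, stable luciferase reporter of PERK-eIF2a-CHOP signalling; quantity: 500 reporter cells seeded per well; buffer or medium: F12 medium containing 10% fetal bovine serum; compound: one dose, 10 µM in 0.5% DMSO; incubation: 6 h compound treatment, 37 °C; measured by: Steady-Glo luciferase luminescence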
U2OS cAMP counter = nonselective cAMP signaling inhibitors, parental cells, counter-screen for MC4R biased antagonist project, cell-based, TR-FRET, U2OS, forskolin, triplicate. shares compounds with MC4R antag cAMP. LANCE TR-FRET. inhibition, % at 6.5 µM. hit rate 26% among 1,600. AID 602193, 2012;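 active = mean inhibition over triplicates above the low-control well mean plus 3 SD, set per campaign, cut at about 13% in these data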;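 note: signal is single emission at 671 nm which falls as cellular cAMP rises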
MC4R cAMP antag = MC4R cAMP antagonists, retest, confirmation, cell-based, TR-FRET | shares compounds with MC4R antag cAMP | MC4R-expressing cells, MTII-stimulated cAMP | inhibition, % at 6.5 µM | hit rate 27% among 1,600; in the data active = inhibition above about 29%
Numbers stand for hits; – = inactive; · = no result shown; ! = not confirmed by another sample. Sampled rows, rich in hits. Any-hit rate of the full collection: about 2%.

SMILES	UPR XBP1 act	MC4R ag barr	MC4R antag cAMP	Bfl-1 A1 inh	UPR CHOP act	U2OS cAMP counter	MC4R cAMP antag
N=c1c2c(ncn1Cc1ccco1)Oc1c(ccc3ccccc13)C2c1ccccc1 (centres undefined)	–	–	–	–	–	·	·
CCCCN1C(=O)C(CC(=O)NCCCN(C)C)CC(C(=O)N2CCOCC2)=C1C (centres undefined)	·	–	–	·	·	·	·
CCCNC(=O)C1(C)CCN(CCOc2ccc(Cl)cc2)C1 (centres undefined)	·	–	–	·	·	·	·
Cc1sc2nc(CN3CCOCC3)nc(Cl)c2c1C	–	–	31.9	–	–	–	–
CC(=O)N1CCN(c2cc(-c3ccccc3)nc3cc(-c4cccc(Cl)c4)nn23)CC1	·	–	40.9	·	·	–	–
Cc1cccc(NC(=O)C(=O)NCC2CCCN2S(=O)(=O)c2cccs2)c1 (centres undefined)	·	–	–	·	·	·	·
CCCCCCCN(c1ccccc1)[C@@H]1C[C@H]2CCCC(=O)N3CC[C@@H](C1)[C@@H]23	·	–	34	·	·	–	34
CCCCNC(=O)CN1C(=O)CSc2ccc(S(=O)(=O)N3CCOCC3)cc21	·	–	55.0	·	·	–	–
CCS(=O)(=O)N1Cc2ccccc2CC1C(=O)Nc1ccc(OC)c(OC)c1 (centres undefined)	–	–	–	–	–	·	·
CC(=O)Nc1nc(C2CC2)cc(-c2ccccc2)c1C#N	–	–	35.4	–	–	–	–
COc1ccc(-c2csc3ncnc(N4CCN(c5ccccc5Cl)CC4)c23)cc1	–	–	28.7	–	–	–	29.5
CCOc1cc(N2CCOCC2)c(OCC)cc1NC(=O)COC(=O)COc1cc(C)cc(C)c1	–	–	–	–	–	·	·
O=C(Nc1nnc(Cc2ccc([N+](=O)[O-])cc2)s1)Nc1ccccc1F	–	–	–	–	–	·	·
CCOC(=O)C1CCCN(S(=O)(=O)c2ccc(S(=O)(=O)N3CCCC3)cc2)C1 (centres undefined)	–	–	–	–	–	·	·
CCC(C)Sc1ccc(-c2nc3ccc(C)cn3c2NCc2ccccc2)cc1OC (centres undefined)	–	–	35	–	–	18	44
Cc1nn(CC(=O)Nc2ccc3c(c2)OCO3)c(C)c1Cl	–	–	–	–	–	·	·
O=C(O)c1cccc2c1C(=O)c1ccc(N3CCN(Cc4ccc5c(c4)OCO5)CC3)cc1S2(=O)=O	·	–	33	·	·	–	–
COc1ccc(CNC(=O)CCN2C(=O)c3ccncc3C2=O)cc1OC	–	–	33.5	–	–	–	–
CCC(OC(=O)CNS(=O)(=O)c1ccccc1)C(=O)c1ccccc1 (centres undefined)	–	–	37	–	–	17	31
O=C(O)C/C(=C\c1cccc(NC(=O)c2ccccc2Cl)c1)c1nc2ccccc2s1	–	–	–	–	–	·	·
CC1=C(C(=O)OCc2ccccc2)C(c2ccc([N+](=O)[O-])cc2)NC(=O)N1CCCCCC(=O)O (centres undefined)	–	–	–	–	–	·	·
O=C(Cn1c(=O)oc2cc(S(=O)(=O)N3CCCC3)ccc21)N1CCc2ccccc2C1	–	–	–	–	–	·	·
CSc1ccccc1C(=O)Nc1c(C)cccc1C	–	–	32	–	–	–	–
CN(C)CCCN(C(=O)c1ccc(S(=O)(=O)N2CCc3ccccc32)cc1)c1nc2ccc(F)cc2s1	–	–	–	–	–	·	·
CCN=C1SC(CC(N)=O)C(=O)N1CC (centres undefined)	–	–	32	–	–	–	–
Cc1cccnc1Nc1nc(-c2ccccc2)cs1	–	–	–	–	–	·	·

Compound activity (PubChem BioAssay)
